Measured values reported in ChEMBL document CHEMBL2321786, “Paclitaxel is an inhibitor and its boron dipyrromethene derivative is a fluorescent recognition agent for botulinum neurotoxin subtype A” (J Med Chem, 2013).
Active and inactive are the calls of the source. The rule behind the calls is not given here.

Legend:
[1] = biological target: Botulinum neurotoxin type A (Clostridium botulinum) (UniProt P0DPI0); assay: Inhibition of Clostridium botulinum recombinant neurotoxin A light chain using SNAPtide as substrate at 10 uM after 1 hr by FRET assay relative to control
Sequence of Botulinum neurotoxin type A (Clostridium botulinum) (P0DPI0 2-448 limits assumed): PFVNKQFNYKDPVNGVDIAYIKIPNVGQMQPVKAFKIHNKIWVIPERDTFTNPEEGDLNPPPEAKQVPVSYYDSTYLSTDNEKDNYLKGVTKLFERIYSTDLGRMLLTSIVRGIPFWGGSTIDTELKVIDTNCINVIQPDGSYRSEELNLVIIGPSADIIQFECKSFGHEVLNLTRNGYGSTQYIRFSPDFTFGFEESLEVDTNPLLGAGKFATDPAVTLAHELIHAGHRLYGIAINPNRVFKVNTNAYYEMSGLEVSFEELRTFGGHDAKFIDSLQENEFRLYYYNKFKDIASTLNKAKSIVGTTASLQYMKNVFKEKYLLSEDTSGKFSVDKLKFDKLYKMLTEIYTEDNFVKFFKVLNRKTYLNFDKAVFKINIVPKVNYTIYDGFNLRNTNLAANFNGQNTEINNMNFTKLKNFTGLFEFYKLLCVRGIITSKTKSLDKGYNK
Outline: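 Single-point FRET at 10 μM ligand: 10 nM light chain, 8 μM SNAPtide, pH 8.2, 37 °C, 1 h incubation, triplicate. Cleavage read at ex 490/em 523 nm. Percent inhibition calculated against uninhibited cleavage at the same substrate and enzyme levels.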

[2] = biological target: Botulinum neurotoxin type A (Clostridium botulinum) (UniProt P0DPI0); assay: Binding affinity to nonactivated whole Clostridium botulinum biotinylated neurotoxin A in streptavidin-coated magnetic beads at 10 uM after 1 hr by fluorescence intensity assay relative to control
[3] = biological target: Botulinum neurotoxin type A (Clostridium botulinum) (UniProt P0DPI0); assay: Binding affinity to Clostridium botulinum recombinant biotinylated neurotoxin A light chain incubated for 15 mins by scintillation proximity assay
Outline: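 Scintillation proximity binding: [3H]paclitaxel at each concentration incubated with 7 nM biotinylated light chain for 15 min at room temperature. Streptavidin-coated polyvinyltoluene SPA beads (2 mg/mL) then added. Run in triplicate, read at 1 h intervals by scintillation counting. Counts corrected for nonspecific binding/nonproximity effects.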

[4] = biological target: Botulinum neurotoxin type A (Clostridium botulinum) (UniProt P0DPI0); assay: Binding affinity to nonactivated whole Clostridium botulinum biotinylated neurotoxin A in streptavidin-coated magnetic beads using [14C] labeled compound at 25 uM relative to control
[5] = biological target: Botulinum neurotoxin type A (Clostridium botulinum) (UniProt P0DPI0); assay: Binding affinity to nonactivated whole Clostridium botulinum biotinylated neurotoxin A in streptavidin-coated magnetic beads using [14C] labeled compound at 50 uM relative to control
[6] = biological target: Botulinum neurotoxin type A (Clostridium botulinum, UniProt P0DPI0); assay: Inhibition of Clostridium botulinum recombinant neurotoxin A light chain using SNAPtide as substrate after 1 hr by FRET assay
Sequence of Botulinum neurotoxin type A (P0DPI0 2-448 limits assumed): as above
Outline: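 IC50 from a FRET dose-response: 10 nM light chain preincubated 30 min with inhibitor at 37 °C before adding SNAPtide (8 μM final). Fluorescence read at ex 490/em 523 nm and expressed relative to uninhibited cleavage. Triplicate wells with DMSO controls. IC50 from four-parameter nonlinear regression over two independent experiments.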

[7] = biological target: Botulinum neurotoxin type A (Clostridium botulinum) (UniProt P0DPI0); assay: Binding affinity to nonactivated whole Clostridium botulinum biotinylated neurotoxin A in streptavidin-coated magnetic beads using [14C] labeled compound at 10 uM relative to control

SMILES | inhibition [1] [%] | Activity [2] [%] | also measured
CC[C@@]1([C@@H]2O[C@@H]([C@H]3O[C@@](O)(CO)[C@H](C)C[C@@H]3C)C[C@@H]2C)CC[C@H]([C@]2(C)CC[C@]3(C[C@H](O)[C@@H](C)[C@@H]([C@@H](C)[C@@H](OC)[C@H](C)C(=O)O)O3)O2)O1 | 38 | – | –
N[C@@H](CCCc1c(CC[C@H](N)C(=O)O)c[n+](CCCC[C@H](N)C(=O)O)cc1CC[C@H](N)C(=O)O)C(=O)[O-] | 25 | – | –
CC(=O)O[C@H]1C(=O)[C@]2(C)[C@@H](OC(=O)CCNC(=O)c3ccc(-c4c5cc(F)c(=O)cc-5oc5cc(O)c(F)cc45)c(C(=O)O)c3)C[C@H]3OC[C@@]3(OC(C)=O)[C@H]2[C@H](OC(=O)c2ccccc2)[C@]2(O)C[C@H](OC(=O)[C@H](O)[C@@H](NC(=O)c3ccccc3)c3ccccc3)C(C)=C1C2(C)C | – | 4 | –
CC(=O)O[C@H]1C(=O)[C@@]2(C)[C@H]([C@H](OC(=O)c3ccccc3)[C@]3(O)C[C@H](OC(=O)[C@H](O)[C@@H](NC(=O)CCC4=[N+]5C(C=C4)Cc4ccc(/C=C/c6ccccc6)n4[B-]5(F)F)c4ccccc4)C(C)=C1C3(C)C)[C@]1(OC(C)=O)CO[C@@H]1C[C@@H]2O (stereo partly drawn) | – | 46 | –
CC(=O)O[C@H]1C(=O)[C@@]2(C)[C@H]([C@H](OC(=O)c3ccccc3)[C@]3(O)C[C@H](OC(=O)[C@H](O)[C@@H](NC(=O)c4ccccc4)c4ccccc4)C(C)=C1C3(C)C)[C@]1(OC(C)=O)CO[C@@H]1C[C@@H]2O [PACLITAXEL] | 85 | – | Activity [3]: Active; Activity [4]: 7%; Activity [5]: 7%; IC50 [6]: 5.2 µM
CC(=O)O[C@H]1C(=O)[C@@]2(C)[C@H]([C@H](OC(=O)c3ccccc3)[C@]3(O)C[C@H](OC(=O)[C@H](O)[C@@H](NC(=O)CCC4=[N+]5C(C=C4)Cc4c(C)cc(C)n4[B-]5(F)F)c4ccccc4)C(C)=C1C3(C)C)[C@]1(OC(C)=O)CO[C@@H]1C[C@@H]2O (stereo partly drawn) | – | 22 | –
OCC1(O)OC[C@@H](O)[C@@H](O)[C@@H]1O (stereo partly drawn) | 0 | – | Activity [7]: 5%
Nc1nc(N)c2nc(CNc3ccc(C(=O)N[C@@H](CCC(=O)O)C(=O)O)cc3)cnc2n1 | 11 | – | –
